Results: ChEMBL document CHEMBL4689842, “EUbOPEN Chemogenomics Library wave 1” (2021)

System: Fibroblast
Assay: Multiplex assay against human fibroblast
Format: toxicity, cell-based
In short: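 Tubulin, mitochondrial-mass and membrane-permeability phenotypes are per cents of healthy-nucleus cells. Cells were gated by CellPathfinder machine learning into Hoechst high-intensity objects or normal cells, normal cells into healthy, pyknosed or fragmented nuclei, and pyknosed cells into mitotic or apoptotic. Before that, live cells stained at seeding with Hoechst33342, BioTracker Green Microtubule Cytoskeleton Dye, MitoTracker Red and Annexin V Alexa Fluor 680 were imaged on a CQ1 microscope at 37°C and 5% CO2 after compound addition.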

[1] = 12 h, 1 µM, compound concentration 1 uM, replicate 1
[2] = 12 h, 1 µM, compound concentration 1 uM, replicate 2
[3] = 12 h, 10 µM, compound concentration 10 uM, replicate 1
[4] = 12 h, 10 µM, compound concentration 10 uM, replicate 2
[5] = 24 h, 1 µM, compound concentration 1 uM, replicate 1
[6] = 24 h, 1 µM, compound concentration 1 uM, replicate 2
[7] = 24 h, 10 µM, compound concentration 10 uM, replicate 1
[8] = 24 h, 10 µM, compound concentration 10 uM, replicate 2
[9] = 48 h, 1 µM, compound concentration 1 uM, replicate 1
[10] = 48 h, 1 µM, compound concentration 1 uM, replicate 2
[11] = 48 h, 10 µM, compound concentration 10 uM, replicate 1
[12] = 48 h, 10 µM, compound concentration 10 uM, replicate 2

C[C@@H](Oc1cc(-n2cnc3ccc(CN4CCN(C)CC4)cc32)sc1C(N)=O)c1ccccc1C(F)(F)F [GSK-461364]
Population Apoptotic (%) [1]: 75%
Population Fragmented Nuclei (%) [1]: 30%
Population Healthy Nuclei (%) [1]: 36%
Population Hoechst High Intensity Objects (%) [1]: 14%
Population Membrane Permeable-Phenotype (%) [1]: 34%
Population Mitochondria Different-Phenotype (%) [1]: 11%
Population Mitotic Cells (%) [1]: 25%
Population Normal (%) [1]: 85%
Population Pyknosed Nuclei (%) [1]: 33%
Population Tubulin-Different-Phenotype (%) [1]: 69%
Population Apoptotic (%) [2]: 12%
Population Fragmented Nuclei (%) [2]: 12%
Population Healthy Nuclei (%) [2]: 71%
Population Hoechst High Intensity Objects (%) [2]: 4%
Population Membrane Permeable-Phenotype (%) [2]: 12%
Population Mitochondria Different-Phenotype (%) [2]: 35%
Population Mitotic Cells (%) [2]: 87%
Population Normal (%) [2]: 95%
Population Pyknosed Nuclei (%) [2]: 16%
Population Tubulin-Different-Phenotype (%) [2]: 30%
Population Apoptotic (%) [3]: 78%
Population Fragmented Nuclei (%) [3]: 29%
Population Healthy Nuclei (%) [3]: 40%
Population Hoechst High Intensity Objects (%) [3]: 25%
Population Membrane Permeable-Phenotype (%) [3]: 21%
Population Mitochondria Different-Phenotype (%) [3]: 47%
Population Mitotic Cells (%) [3]: 21%
Population Normal (%) [3]: 74%
Population Pyknosed Nuclei (%) [3]: 30%
Population Tubulin-Different-Phenotype (%) [3]: 90%
Population Apoptotic (%) [4]: 40%
Population Fragmented Nuclei (%) [4]: 13%
Population Healthy Nuclei (%) [4]: 55%
Population Hoechst High Intensity Objects (%) [4]: 9%
Population Membrane Permeable-Phenotype (%) [4]: 71%
Population Mitochondria Different-Phenotype (%) [4]: 100%
Population Mitotic Cells (%) [4]: 59%
Population Normal (%) [4]: 90%
Population Pyknosed Nuclei (%) [4]: 31%
Population Tubulin-Different-Phenotype (%) [4]: 100%
Population Apoptotic (%) [5]: 70%
Population Fragmented Nuclei (%) [5]: 31%
Population Healthy Nuclei (%) [5]: 44%
Population Hoechst High Intensity Objects (%) [5]: 17%
Population Membrane Permeable-Phenotype (%) [5]: 12%
Population Mitochondria Different-Phenotype (%) [5]: 25%
Population Mitotic Cells (%) [5]: 29%
Population Normal (%) [5]: 82%
Population Pyknosed Nuclei (%) [5]: 24%
Population Tubulin-Different-Phenotype (%) [5]: 80%
Population Apoptotic (%) [6]: 50%
Population Fragmented Nuclei (%) [6]: 14%
Population Healthy Nuclei (%) [6]: 68%
Population Hoechst High Intensity Objects (%) [6]: 4%
Population Membrane Permeable-Phenotype (%) [6]: 18%
Population Mitochondria Different-Phenotype (%) [6]: 35%
Population Mitotic Cells (%) [6]: 50%
Population Normal (%) [6]: 95%
Population Pyknosed Nuclei (%) [6]: 17%
Population Tubulin-Different-Phenotype (%) [6]: 28%
Population Apoptotic (%) [7]: 60%
Population Fragmented Nuclei (%) [7]: 35%
Population Healthy Nuclei (%) [7]: 42%
Population Hoechst High Intensity Objects (%) [7]: 43%
Population Membrane Permeable-Phenotype (%) [7]: 35%
Population Mitochondria Different-Phenotype (%) [7]: 54%
Population Mitotic Cells (%) [7]: 40%
Population Normal (%) [7]: 56%
Population Pyknosed Nuclei (%) [7]: 22%
Population Tubulin-Different-Phenotype (%) [7]: 78%
Population Apoptotic (%) [8]: 82%
Population Fragmented Nuclei (%) [8]: 10%
Population Healthy Nuclei (%) [8]: 47%
Population Hoechst High Intensity Objects (%) [8]: 6%
Population Membrane Permeable-Phenotype (%) [8]: 90%
Population Mitochondria Different-Phenotype (%) [8]: 100%
Population Mitotic Cells (%) [8]: 17%
Population Normal (%) [8]: 93%
Population Pyknosed Nuclei (%) [8]: 41%
Population Tubulin-Different-Phenotype (%) [8]: 100%
Population Apoptotic (%) [9]: 70%
Population Fragmented Nuclei (%) [9]: 42%
Population Healthy Nuclei (%) [9]: 44%
Population Hoechst High Intensity Objects (%) [9]: 21%
Population Membrane Permeable-Phenotype (%) [9]: 20%
Population Mitochondria Different-Phenotype (%) [9]: 8%
Population Mitotic Cells (%) [9]: 30%
Population Normal (%) [9]: 78%
Population Pyknosed Nuclei (%) [9]: 13%
Population Tubulin-Different-Phenotype (%) [9]: 76%
Population Apoptotic (%) [10]: 25%
Population Fragmented Nuclei (%) [10]: 31%
Population Healthy Nuclei (%) [10]: 62%
Population Hoechst High Intensity Objects (%) [10]: 12%
Population Membrane Permeable-Phenotype (%) [10]: 18%
Population Mitochondria Different-Phenotype (%) [10]: 11%
Population Mitotic Cells (%) [10]: 75%
Population Normal (%) [10]: 87%
Population Pyknosed Nuclei (%) [10]: 5%
Population Tubulin-Different-Phenotype (%) [10]: 34%
Population Apoptotic (%) [11]: 90%
Population Fragmented Nuclei (%) [11]: 52%
Population Healthy Nuclei (%) [11]: 31%
Population Hoechst High Intensity Objects (%) [11]: 45%
Population Membrane Permeable-Phenotype (%) [11]: 22%
Population Mitochondria Different-Phenotype (%) [11]: 45%
Population Mitotic Cells (%) [11]: 9%
Population Normal (%) [11]: 54%
Population Pyknosed Nuclei (%) [11]: 15%
Population Tubulin-Different-Phenotype (%) [11]: 68%
Population Apoptotic (%) [12]: 75%
Population Fragmented Nuclei (%) [12]: 39%
Population Healthy Nuclei (%) [12]: 58%
Population Hoechst High Intensity Objects (%) [12]: 38%
Population Membrane Permeable-Phenotype (%) [12]: 5%
Population Mitochondria Different-Phenotype (%) [12]: 27%
Population Mitotic Cells (%) [12]: 25%
Population Normal (%) [12]: 61%
Population Pyknosed Nuclei (%) [12]: 2%
Population Tubulin-Different-Phenotype (%) [12]: 84%
